Usually IC50 stands for the concentration at which inhibition is half-maximal. The half-life is the time in which the quantity being followed falls by half. Higher therefore signals slow decline.

Results on 4 compounds are retold here after ChEMBL document CHEMBL1126202, “Dual-action penems and carbapenems” (J Med Chem, 1992).

In data set [1] the test system is Bacteroides thetaiotaomicron. Briefly: In vitro antibacterial activity against Bacteroides thetaiotaomicron 62B. Type of data set: functional. The gist of the method: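 Anaerobic MICs were determined in microtiter plates in Schaedler's broth supplemented with coenzyme I and hemin. Incubation was under an oxygen-free hydrogen-carbon dioxide atmosphere.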
Data set [2] relates to Bacteroides fragilis. Briefly: In vitro antibacterial activity against Bacteroides fragilis F117A. Type of data set: functional. The gist of the method: (§1)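 MIC by broth dilution in microtiter plates, run in an oxygen-free hydrogen–carbon dioxide atmosphere. Medium: Schaedler's broth with coenzyme I and hemin added.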
Data set [3] relates to Clostridioides difficile. The data set is described as follows: In vitro antibacterial activity against Clostridium difficile 651. Type of data set: functional.
A further data set concerns Clostridium perfringens. Briefly: In vitro antibacterial activity against Clostridium perfringens 13424. Type of data set: functional. In outline:
as §1

The test system of data set [4] is Bacteroides fragilis. The data set is described as follows: In vitro antibacterial activity against bacteroides fragilis S2. Type of data set: functional. In outline:
(§2)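 Anaerobic MIC, run in microtiter plates in Schaedler's broth supplemented with coenzyme I and hemin. Incubated in an oxygen-free hydrogen–carbon dioxide atmosphere.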

In a further data set the test system is Hathewaya histolytica. Briefly: In vitro antibacterial activity against clostridium histolyticum 503-86. The class given is functional. The gist of the method:
as §2

Data set [5] concerns Escherichia coli. Briefly: In vitro antibacterial activity against Escherichia coli 25922. The class given is functional. The gist of the method: (§3)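 MIC was determined by agar dilution on Mueller-Hinton agar. Serial 2-fold aqueous dilutions were diluted 10-fold in agar to give final concentrations of 128 to 0.0156 μg/mL. Plates were inoculated by Steers replicator with overnight broth cultures diluted 100-fold.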

In data set [6] the test system is Escherichia coli. The data set is described as follows: In vitro antibacterial activity against Escherichia coli 257. The class given is functional.
The subject of data set [7] is Escherichia coli. Briefly: In vitro antibacterial activity against Escherichia coli TEM-1 (constitutive beta-lactamase producer). The class given is functional. The gist of the method:
as §3

The next data set concerns Enterobacter cloacae. The data set is described as follows: In vitro antibacterial activity against enterobacter cloacae P99 (constitutive beta-lactamase producer). The class given is functional. In outline: as §3
For a further data set, the system named is Klebsiella pneumoniae. Briefly: In vitro antibacterial activity against klebsiella pneumoniae A. Type of data set: functional. The gist of the method:
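Agar-dilution MIC on Mueller-Hinton agar. Serial 2-fold dilutions were made in water, giving final agar concentrations of 128 to 0.0156 μg/mL. Inoculum was an overnight broth culture diluted 100-fold, applied with a multipoint replicator.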

Data set [8] relates to Proteus mirabilis. The data set is described as follows: (§4) In vitro antibacterial activity against Proteus mirabilis 90. The class given is functional. In outline: (§5)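 Proteus MICs were determined by agar dilution on Mueller-Hinton agar containing 3% agar. Serial 2-fold dilutions gave final concentrations of 128 to 0.0156 μg/mL. Plates were replicator-inoculated with 100-fold-diluted overnight broth cultures.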

Data set [9] concerns Pseudomonas aeruginosa. Briefly: (§6) In vitro antibacterial activity against Ps. aeruginosa 18SH (constitutive beta-lactamase producer). The class given is functional. In outline:
as §3

Data set [10] has as its system Pseudomonas aeruginosa. The data set is described as follows: In vitro antibacterial activity against Pseudomonas aeruginosa 8780. The class given is functional. In outline: as §3
A further data set relates to Proteus vulgaris. The data set is described as follows: In vitro antibacterial activity against proteus vulgaris ATCC 6380 (constitutive beta-lactamase producer). Type of data set: functional. In outline:
as §5

Data set [11] concerns Staphylococcus aureus. The data set is described as follows: In vitro antibacterial activity against Staphylococcus aureus 67(methicillin resistant). Type of data set: functional. In outline: (§7)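 MIC by agar dilution on Mueller-Hinton agar. Compounds were serially 2-fold diluted in water, final 128 to 0.0156 μg/mL in agar. Inoculum: overnight broth culture diluted 100-fold, applied with a Steers replicator.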

Data set [12] has as its system Staphylococcus aureus. The data set is described as follows: In vitro antibacterial activity against Staphylococcus aureus 753 (constitutive beta-lactamase producer). The class given is functional. In outline: as §7
The subject of the next data set is Streptococcus pyogenes. Briefly: In vitro antibacterial activity against Streptococcus pyogenes 4. The class given is functional. In outline:
(§8)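 Streptococcal MICs were determined by agar dilution on brain heart infusion agar supplemented with 20 units/mL bovine liver catalase. Final concentrations were 128 to 0.0156 μg/mL from 2-fold dilutions. Inocula were overnight broth cultures diluted 100-fold, applied by Steers replicator.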

Another data set relates to Serratia marcescens. Briefly: In vitro antibacterial activity against serratia marcescens SM (constitutive beta-lactamase producer). The class given is functional. The gist of the method: as §3
Data set [13] concerns Staphylococcus aureus. The data set is described as follows: In vitro antibacterial activity against staphylococcus aureus smith. Type of data set: functional. The gist of the method: as §3
Another data set has as its system Streptococcus pneumoniae. The data set is described as follows: In vitro antibacterial activity against streptococcus pneumoniae 6301. The class given is functional. The gist of the method: as §8
A further data set relates to Citrobacter freundii. The data set is described as follows: In vitro antibacterial activity against citrobacter freundii BS-16 (constitutive beta-lactamase producer). Type of data set: functional. The gist of the method:
as §3

In data set [14] the test system is Clostridioides difficile. The data set is described as follows: In vitro antibacterial activity against Clostridium difficile 701. The class given is functional.
For data set [15], the system named is Escherichia coli. Briefly: Effect on replication DNA biosynthesis in Escherichia coli H560 (permeabilised cells). Type of data set: functional, organism-based. The gist of the method: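 Toluene-permeabilized E. coli H560 cells were used. Replicative DNA synthesis was measured as ATP-dependent [3H]thymidine incorporation into trichloroacetic acid-insoluble material. IC50 is the concentration giving 50% inhibition.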

Data set [16] concerns Escherichia coli. Briefly: In vitro antibacterial activity against Escherichia coli UB1005 (nalidixic acid-resistant strain). The class given is functional. In outline: as §3
Data set [17] deals with Proteus mirabilis. The description is as §4. Type of data set: functional. The gist of the method: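 MIC by agar dilution on Mueller-Hinton agar containing 3% agar. Compounds were serially 2-fold diluted in water, final 128 to 0.0156 μg/mL in agar. Inoculum: overnight broth culture diluted 100-fold, applied with a Steers replicator.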
This is another data set of the same source.

Data set [18] deals with Pseudomonas aeruginosa. The description is as §6.
Data set [19] relates to Pseudomonas aeruginosa. Briefly: microbe, parasite or virus in culture.
Data set [20] can be described thus: Stability in pH 7.4 phosphate buffer at 37 degree C. Type of data set: physicochemical. The gist of the method:
(§9)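 Compounds were held in pH 7.4 phosphate buffer at 37 °C and monitored by reverse-phase HPLC on a PRP-1 column with UV detection at 275–286 nm. The mobile phase was 0.01 M tetradecyltrimethylammonium bromide in pH 8.2 phosphate/acetonitrile. Product-peak decline was followed to at least 50%, and half-life was taken from semilogarithmic plots.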

Data set [21] has as its system Pseudomonas aeruginosa. The data set is described as follows: In vitro antibacterial activity against Pseudomonas aeruginosa 18SH (constitutive beta-lactamase producer). The class given is functional. The gist of the method:
as §3

Data set [22] can be described thus: Stability in pH 7.4 phosphate buffer at 37 degree C. The class given is physicochemical. The gist of the method:
as §9

Converted amounts (≈) assume the structure as drawn.

Take `CN1CCN(c2c(F)cc3c(=O)c(C(=O)O)cn(CCF)c3c2F)CC1` [FLEROXACIN]: the MIC stood at 64 µg/mL (≈ 173 µM) in [1]; 64 µg/mL (≈ 173 µM) against Bacteroides fragilis [2]; 16 µg/mL (≈ 43.3 µM) against Clostridioides difficile [3]; 0.5 µg/mL (≈ 1.35 µM) against Clostridium perfringens; 8 µg/mL (≈ 21.7 µM) against Bacteroides fragilis [4]; 0.25 µg/mL (≈ 0.677 µM) in the data set with Hathewaya histolytica. Also, the MIC against Escherichia coli [5] came to 0.03 µg/mL (≈ 0.0812 µM); in the data set on Escherichia coli [6], 0.0313 µg/mL (≈ 0.0847 µM); against Escherichia coli [7], 0.0625 µg/mL (≈ 0.169 µM); in the data set on Enterobacter cloacae, 0.0313 µg/mL (≈ 0.0847 µM); in the data set with Klebsiella pneumoniae, 0.0625 µg/mL (≈ 0.169 µM); in the data set on Proteus mirabilis [8], 0.25 µg/mL (≈ 0.677 µM). Besides, the MIC with Pseudomonas aeruginosa [9] was 1 µg/mL (≈ 2.71 µM); against Pseudomonas aeruginosa [10], 2 µg/mL (≈ 5.42 µM); against Proteus vulgaris, 0.0625 µg/mL (≈ 0.169 µM); in the data set on Staphylococcus aureus [11], 0.5 µg/mL (≈ 1.35 µM); against Staphylococcus aureus [12] it was 0.5 µg/mL (≈ 1.35 µM); in the data set on Streptococcus pyogenes, 2 µg/mL (≈ 5.42 µM). The MIC against Serratia marcescens was found to be 0.0625 µg/mL (≈ 0.169 µM); against Staphylococcus aureus [13] it was 0.25 µg/mL (≈ 0.677 µM); in the data set with Streptococcus pneumoniae, 4 µg/mL (≈ 10.8 µM); against Citrobacter freundii, 0.125 µg/mL (≈ 0.338 µM); with Clostridioides difficile [14] it was 16 µg/mL (≈ 43.3 µM); in the data set on Escherichia coli [16], 0.5 µg/mL (≈ 1.35 µM). In the data set with Escherichia coli [15], this compound yielded a 50% inhibitory concentration (IC50) of 1 µg/mL (≈ 2.71 µM).
As for `C[C@@H](O)[C@H]1C(=O)N2C(C(=O)O)=C(SCCNC=N)C[C@H]12.O`, the MIC in [1] was more than 128 µg/mL; against Bacteroides fragilis [2], 2 µg/mL; with Clostridioides difficile [3] it was 4 µg/mL; against Clostridium perfringens, less than 0.125 µg/mL; in the data set on Bacteroides fragilis [4] it was less than 0.125 µg/mL; in the data set on Hathewaya histolytica, less than 0.125 µg/mL. Further, the MIC against Escherichia coli [6] came out at 0.125 µg/mL; against Escherichia coli [7], 0.25 µg/mL; in the data set with Enterobacter cloacae, 0.25 µg/mL; in the data set with Klebsiella pneumoniae, 0.125 µg/mL; against Proteus mirabilis [17], 2 µg/mL; in the data set on Pseudomonas aeruginosa [18], 1 µg/mL. In addition, the MIC was 1 µg/mL against Proteus vulgaris; 32 µg/mL with Staphylococcus aureus [11]; 64 µg/mL against Staphylococcus aureus [12]; less than 0.0156 µg/mL with Streptococcus pyogenes; 0.25 µg/mL with Serratia marcescens; less than 0.0156 µg/mL in the data set on Staphylococcus aureus [13]. In addition, the MIC with Streptococcus pneumoniae was less than 0.0156 µg/mL; in the data set with Citrobacter freundii, 2 µg/mL; in the data set on Clostridioides difficile [14] it was 4 µg/mL; in the data set with Pseudomonas aeruginosa [19], 2 µg/mL.
In turn, `C[C@@H](O)[C@H]1C(=O)N2C(C(=O)[O-])=C(COC(=O)N3CCN(c4cc5c(cc4F)c(=O)c(C(=O)O)cn5C4CC4)CC3)[C@H](C)[C@H]12.[K+]` showed a half-life in data set [20] of 5 h. For the same compound, the MIC is 16 µg/mL in data set [1]; 4 µg/mL against Bacteroides fragilis [2]; 4 µg/mL in the data set on Clostridioides difficile [3]; less than 0.125 µg/mL against Clostridium perfringens; 1 µg/mL in the data set with Bacteroides fragilis [4]; less than 0.125 µg/mL in the data set with Hathewaya histolytica. The MIC was less than 0.0156 µg/mL in the data set with Escherichia coli [6]; 0.0313 µg/mL with Escherichia coli [7]; 0.0313 µg/mL against Enterobacter cloacae; 0.0625 µg/mL against Klebsiella pneumoniae; 0.125 µg/mL against Proteus mirabilis [8]; 0.5 µg/mL in the data set on Pseudomonas aeruginosa [21]. For the same compound, the MIC in the data set with Pseudomonas aeruginosa [10] came out at 0.5 µg/mL; with Proteus vulgaris, 0.0313 µg/mL; in the data set with Staphylococcus aureus [11] it was 0.5 µg/mL; with Staphylococcus aureus [12] it was 0.5 µg/mL; against Streptococcus pyogenes it was 0.0313 µg/mL; with Serratia marcescens, 0.0625 µg/mL. For the same compound, the MIC with Staphylococcus aureus [13] came out at 0.125 µg/mL; with Streptococcus pneumoniae, 0.0313 µg/mL; against Citrobacter freundii, 0.0625 µg/mL; with Clostridioides difficile [14] it was 1 µg/mL.
Turning to `C[C@@H](O)[C@H]1C(=O)N2C(C(=O)[O-])=C(COC(=O)c3cn(CCF)c4c(F)c(N5CCN(C)CC5)c(F)cc4c3=O)C[C@H]12.[Na+]`, the half-life in data set [22] was 11 h. The MIC in data set [1] is 4 µg/mL; against Bacteroides fragilis [2], 1 µg/mL; against Clostridium perfringens, less than 0.125 µg/mL; against Bacteroides fragilis [4] it was less than 0.125 µg/mL; against Escherichia coli [5] it was 0.12 µg/mL; against Escherichia coli [6], 0.125 µg/mL. The MIC was determined as 0.125 µg/mL in the data set with Escherichia coli [7]; 0.125 µg/mL against Enterobacter cloacae; 0.25 µg/mL against Klebsiella pneumoniae; 1 µg/mL against Proteus mirabilis [8]; 2 µg/mL in the data set with Pseudomonas aeruginosa [9]; 4 µg/mL with Pseudomonas aeruginosa [10]. Besides, the MIC amounted to 0.25 µg/mL in the data set with Proteus vulgaris; 1 µg/mL in the data set with Staphylococcus aureus [11]; 1 µg/mL against Staphylococcus aureus [12]; 0.0157 µg/mL in the data set with Streptococcus pyogenes; 0.25 µg/mL against Serratia marcescens; 0.125 µg/mL against Staphylococcus aureus [13]. The MIC against Streptococcus pneumoniae was 0.0157 µg/mL; in the data set with Citrobacter freundii, 0.25 µg/mL; in the data set with Clostridioides difficile [14], 4 µg/mL; against Escherichia coli [16], 1 µg/mL. Also, inhibition with Escherichia coli [15] was half-maximal at 10 µg/mL (IC50).
